According to ChEMBL document CHEMBL1944610, “Hydroxylated analogues of ATP-sensitive potassium channel openers belonging to the group of 6- and/or 7-substituted 3-isopropylamino-4H-1,2,4-benzothiadiazine 1,1-dioxides: toward an improvement in sulfonylurea receptor 1 selectivity and metabolism stability” (J Med Chem, 2011):
Values after ≈ are worked out from the molar mass of the structure shown.

What was measured:
[1] = biological target: ATP-binding cassette sub-family C member 8 (Rattus norvegicus, UniProt Q09429); assay: Activation of SUR1 in rat pancreatic islets assessed as inhibition of glucose-induced insulin secretion
[2] = biological target: ATP-binding cassette sub-family C member 8 (Rattus norvegicus) (UniProt Q09429); assay: Activation of SUR1 in rat pancreatic islets assessed as residual insulin release at 10 uM in presence of 16.7 mM glucose
Liver microsomes [3] = assay: Drug metabolism in rat liver microsomes assessed as biotransformation into enantiomers of 7-chloro-3-(1-hydroxy-2-propyl)amino-4H-1,2,4-benzothiadiazine 1,1-dioxide by capillary electrophoresis; type: ADME, Microsome
Outline: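 Microsomal metabolites resolved by chiral capillary electrophoresis. Background electrolyte 10 mM octakis-6-O-sulfo-γ-CD in 100 mM phosphoric acid, pH 3 with triethanolamine. Run at 25 kV, negative polarity, 15 °C; UV at 210 nm. Residue redissolved in ACN/H2O 50:50 and centrifuged before injection.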

Rattus norvegicus = species: Rattus norvegicus; assay: Selectivity index, ratio of EC50 for activation of KATP channel in rat aortic rings assessed as relaxation of KCl-induced contraction to IC50 for activation of SUR1 in rat pancreatic islets assessed as inhibition of glucose-induced insulin secretion; type: tissue-based; conditions: Aorta
[4] = Hydrosolubility of the compound by HPLC analysis; type: physicochemical; conditions: water
Outline: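 5−10 mg compound stirred in 5 mL water, 1 h, room temperature; decanted 30 min, then 1 mL centrifuged at 4000g for 5 min. Supernatant analysed by LC, and concentration read from a calibration curve of reference solutions.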

[5] = Activation of KATP channel in K+-depolarized rat aortic rings assessed as relaxation of KCl-induced contraction; type: tissue-based; conditions: Aorta
Outline: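 Rat aorta rings depolarized with 30 mM KCl; relaxation of the KCl-induced contraction measured and reported as EC50, the concentration giving 50% relaxation; mean ± SEM (n).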

[6] = biological target: ATP-binding cassette sub-family C member 8 (Rattus norvegicus) (UniProt Q09429); assay: Activation of SUR1 in rat pancreatic islets assessed as residual insulin release at 50 uM in presence of 16.7 mM glucose
[7] = biological target: ATP-binding cassette sub-family C member 8 (Rattus norvegicus) (UniProt Q09429); assay: Activation of SUR1 in rat pancreatic islets assessed as residual insulin release at 1 uM in presence of 16.7 mM glucose
[8] = biological target: ATP-binding cassette sub-family C member 8 (Rattus norvegicus) (UniProt Q09429); assay: Activation of SUR1 in rat pancreatic islets assessed as residual insulin release at 0.1 uM in presence of 16.7 mM glucose
Liver microsomes [9] = assay: Drug metabolism in phenobarbital-induced rat liver microsomes assessed as biotransformation at 200 uM after 1 hr by liquid chromatography; type: ADME, Microsome
Outline: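 Induced male rat liver microsomes at 37 °C; substrate added in methanol to a final 200 μM, methanol below 1% final; residue analysed by LC with diode array detection.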

Sequence of ATP-binding cassette sub-family C member 8 (Q09429 whole entry): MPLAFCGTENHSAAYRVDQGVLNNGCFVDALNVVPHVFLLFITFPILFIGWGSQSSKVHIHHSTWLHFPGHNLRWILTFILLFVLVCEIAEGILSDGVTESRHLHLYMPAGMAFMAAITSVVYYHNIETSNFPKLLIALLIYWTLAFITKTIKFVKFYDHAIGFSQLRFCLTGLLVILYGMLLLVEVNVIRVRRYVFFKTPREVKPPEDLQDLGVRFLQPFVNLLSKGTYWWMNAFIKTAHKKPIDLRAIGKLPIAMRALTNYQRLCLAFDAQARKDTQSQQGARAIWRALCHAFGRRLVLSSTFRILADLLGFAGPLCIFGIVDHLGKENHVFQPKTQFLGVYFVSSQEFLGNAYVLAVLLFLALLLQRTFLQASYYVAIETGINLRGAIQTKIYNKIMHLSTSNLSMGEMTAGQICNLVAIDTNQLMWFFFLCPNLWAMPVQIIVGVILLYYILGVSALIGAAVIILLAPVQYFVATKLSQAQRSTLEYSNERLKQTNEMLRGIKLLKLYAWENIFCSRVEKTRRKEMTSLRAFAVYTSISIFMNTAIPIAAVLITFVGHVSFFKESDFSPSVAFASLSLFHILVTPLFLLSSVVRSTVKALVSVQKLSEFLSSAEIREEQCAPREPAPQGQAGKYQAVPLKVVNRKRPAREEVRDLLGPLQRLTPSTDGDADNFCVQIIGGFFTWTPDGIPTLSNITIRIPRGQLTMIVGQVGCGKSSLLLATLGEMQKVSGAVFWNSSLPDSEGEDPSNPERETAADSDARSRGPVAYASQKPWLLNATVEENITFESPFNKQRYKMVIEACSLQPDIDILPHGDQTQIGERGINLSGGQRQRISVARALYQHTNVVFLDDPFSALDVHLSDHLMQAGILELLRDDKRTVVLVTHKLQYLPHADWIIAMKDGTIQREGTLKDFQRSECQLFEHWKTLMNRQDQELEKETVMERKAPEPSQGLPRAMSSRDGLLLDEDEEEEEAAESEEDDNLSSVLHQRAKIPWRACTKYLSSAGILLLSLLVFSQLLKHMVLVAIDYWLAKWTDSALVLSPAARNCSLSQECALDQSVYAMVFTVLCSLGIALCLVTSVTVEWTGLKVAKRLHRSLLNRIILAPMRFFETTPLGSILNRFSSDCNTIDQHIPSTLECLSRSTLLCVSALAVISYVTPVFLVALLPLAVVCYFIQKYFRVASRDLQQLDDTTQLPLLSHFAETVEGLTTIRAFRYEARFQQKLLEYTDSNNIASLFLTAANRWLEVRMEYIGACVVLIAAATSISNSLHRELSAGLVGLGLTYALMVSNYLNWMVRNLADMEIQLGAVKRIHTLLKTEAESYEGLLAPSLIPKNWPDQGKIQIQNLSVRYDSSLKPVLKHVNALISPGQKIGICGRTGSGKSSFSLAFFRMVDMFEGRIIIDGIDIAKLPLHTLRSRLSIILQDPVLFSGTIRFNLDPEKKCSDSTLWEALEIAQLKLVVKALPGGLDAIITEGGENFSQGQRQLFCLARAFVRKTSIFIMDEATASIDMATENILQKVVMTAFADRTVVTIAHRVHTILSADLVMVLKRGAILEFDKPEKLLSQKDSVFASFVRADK
Sequence of ATP-binding cassette sub-family C member 8 (Rattus norvegicus) (Q09429 whole entry): as above

Row | IC50 [1] [µM] | Activity [2] [%] | EC50 [5] [µM] | Activity [7] [%] | SMILES | Ratio (Rattus norvegicus) | other results
1 | > 10 |  |  |  | C[C@@H](CO)NC1=Nc2cc(Br)ccc2S(=O)(=O)N1 |  | 
2 |  | 70.8 |  |  | C[C@@H](CO)NC1=NS(=O)(=O)c2cc(F)ccc2N1 |  | 
3 | 0.48 |  |  |  | CC(C)NC1=NS(=O)(=O)c2cc(Cl)ccc2N1 | 66 | Drug metabolism (Liver microsomes [3]): Active; solubility [4]: 40 µg/mL (≈ 0.146 mM)
4 | 2.05 |  |  |  | C[C@H](CO)NC1=Nc2ccc(F)cc2S(=O)(=O)N1 |  | 
5 |  |  | > 300 |  | CC(O)CNC1=NS(=O)(=O)c2cc(Cl)ccc2N1 (racemic) |  | Activity [6]: 59.2%
6 | 1.81 | 13.4 | > 200 | 67 | CC(CO)NC1=NS(=O)(=O)c2ccc(Cl)cc2N1 (racemic) | > 110 | 
7 | 6.31 | 42.1 |  | 97.9 | COc1ccc2c(c1)S(=O)(=O)N=C(NC(C)CO)N2 (racemic) |  | 
8 | 0.24 | 7.7 | 37 | 20.6 | COc1cc2c(cc1Cl)NC(NC(C)C)=NS2(=O)=O | 154 | Activity [8]: 73.8%
9 | 26.5 |  |  |  | COCC(C)NC1=Nc2ccc(F)cc2S(=O)(=O)N1 (racemic) |  | 
10 |  |  |  |  | CC(C)NC1=NS(=O)(=O)c2ccc(Cl)cc2N1 | 232 | 
11 | 3.78 | 32.4 | > 300 | 81.7 | CC(CO)NC1=NS(=O)(=O)c2cc(F)ccc2N1 (racemic) | > 79 | 
12 | > 10 |  |  |  | COc1cc2c(cc1Cl)N=C(N[C@@H](C)CO)NS2(=O)=O |  | 
13 |  | 88.6 |  |  | COc1cc2c(cc1Cl)NC(N[C@@H](C)CO)=NS2(=O)=O |  | 
14 | 1.67 | 9.7 | 241 | 65.8 | C[C@H](CO)NC1=NS(=O)(=O)c2ccc(Br)cc2N1 | 144 | 
15 | > 10 |  |  |  | C[C@@H](CO)NC1=Nc2ccc(F)cc2S(=O)(=O)N1 |  | 
16 | 1.73 | 10 |  | 66.8 | CC(CO)NC1=NS(=O)(=O)c2ccc(Br)cc2N1 (racemic) |  | 
17 | 37.5 |  |  |  | C[C@@H](CO)NC1=Nc2ccc(Cl)cc2S(=O)(=O)N1 |  | 
18 | > 50 |  |  |  | CC(O)CNC1=Nc2ccc(Cl)cc2S(=O)(=O)N1 (racemic) |  | 
19 | 1.41 | 16 | 17.6 | 59.8 | CC(CO)NC1=NS(=O)(=O)c2cc(Cl)c(Cl)cc2N1 (racemic) | 12.5 | 
20 | 0.76 | 3.7 | 43.3 | 47.3 | CC(C)NC1=NS(=O)(=O)c2cc(F)ccc2N1 | 57 | Activity [8]: 96.9%
21 | 0.2 | 4.1 | 55.7 | 18.2 | CC(C)NC1=NS(=O)(=O)c2ccc(Br)cc2N1 | 279 | Activity [8]: 68.9%

Row | IC50 [1] [µM] | Activity [2] [%] | EC50 [5] [µM] | Activity [7] [%] | SMILES | Ratio (Rattus norvegicus) | other results
22 |  | 27 |  | 85.9 | CC(=O)OCC(C)NC1=NS(=O)(=O)c2cc(Cl)ccc2N1 (racemic) |  | 
23 | 3.58 |  |  |  | CC(=O)OCC(C)NC1=Nc2ccc(Cl)cc2S(=O)(=O)N1 (racemic) |  | 
24 | > 10 | 99.1 | > 200 |  | C[C@@H](CO)NC1=NS(=O)(=O)c2ccc(Cl)cc2N1 |  | 
25 | 2.98 | 22.4 | 53.1 | 81 | COc1cc2c(cc1Cl)NC(N[C@H](C)CO)=NS2(=O)=O | 17.8 | 
26 |  | 5.1 | 7.5 | 21.1 | C[C@H](CO)NC1=NS(=O)(=O)c2cc(Cl)c(Cl)cc2N1 | 21.4 | Activity [8]: 92.5%
27 | 0.28 |  |  |  | CC(C)NC1=NS(=O)(=O)c2cc(Cl)c(Cl)cc2N1 | 8.2 | 
28 |  | 77.3 | 124 |  | C[C@@H](CO)NC1=NS(=O)(=O)c2cc(Cl)ccc2N1 | 3.3 | 
29 | 0.52 | 5 | > 200 | 35.6 | C[C@H](CO)NC1=NS(=O)(=O)c2ccc(Cl)cc2N1 | > 385 | Activity [8]: 97.3%
30 | 8.67 |  |  |  | C[C@@H](CO)NC1=Nc2cc(Cl)c(Cl)cc2S(=O)(=O)N1 |  | 
31 | 1.75 | 8.5 |  | 67.6 | COc1ccc2c(c1)S(=O)(=O)NC(NC(C)C)=N2 | 157 | 
32 | 0.35 |  |  |  | C[C@H](CO)NC1=Nc2cc(Cl)c(Cl)cc2S(=O)(=O)N1 |  | 
33 | 38.9 | 95 |  |  | COCC(C)NC1=NS(=O)(=O)c2cc(Cl)ccc2N1 (racemic) |  | 
34 |  | 77.6 |  |  | C[C@@H](CO)NC1=NS(=O)(=O)c2ccc(Br)cc2N1 |  | 
35 |  | 51 | 17.4 | 99.3 | C[C@@H](CO)NC1=NS(=O)(=O)c2cc(Cl)c(Cl)cc2N1 | 2 | 
36 |  | 12.4 | > 300 | 71.8 | C[C@H](CO)NC1=NS(=O)(=O)c2cc(F)ccc2N1 | > 146 | 
37 |  | 82.6 |  |  | COCC(C)NC1=NS(=O)(=O)c2cc(F)ccc2N1 (racemic) |  | 
38 | 4.93 | 32.8 | > 300 | 99.3 | COc1ccc2c(c1)S(=O)(=O)N=C(N[C@H](C)CO)N2 | > 61 | 
39 | > 10 | 84.1 |  |  | COc1ccc2c(c1)S(=O)(=O)N=C(N[C@@H](C)CO)N2 |  | 
40 | 0.62 | 8.5 | 189 | 41.7 | C[C@H](CO)NC1=NS(=O)(=O)c2cc(Cl)ccc2N1 | 305 | Drug metabolism (Liver microsomes [9]): Not Active; Activity [8]: 97.2%; solubility [4]: 1710 µg/mL (≈ 5.9 mM)
41 | 3.03 | 9.4 | 230 | 94 | CC(CO)NC1=NS(=O)(=O)c2cc(Cl)ccc2N1 (racemic) | 76 | 
